Measurements: ChEMBL document CHEMBL1154321, “Benzoxazole piperidines as selective and potent somatostatin receptor subtype 5 antagonists” (Bioorg Med Chem Lett, 2009)
Values after ≈ are worked out from the molar mass of the structure shown.

Experiments:
[1] = target: Somatostatin receptor type 5 (Homo sapiens, UniProt P35346); test: Displacement of SST14 from human recombinant SST5 receptor expressed in CHO cells by radioligand binding assay; format: cell-based
In short: (§1)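 Membranes prepared by sonication from cells expressing the SST receptor subtype, incubated with radiolabeled 11-Tyr SST-14 tracer and test compound at varying concentrations; non-labeled SST-14 defined non-specific binding. Incubation stopped by glass-fiber filtration, bound radioactivity counted; IC50 for half-maximal binding inhibition estimated and Ki derived.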

[2] = target: Somatostatin receptor type 2 (Homo sapiens, UniProt P30874); test: Displacement of SST14 from human recombinant SST2 receptor; in short: as §1
[3] = target: Somatostatin receptor type 3 (Homo sapiens, UniProt P32745); test: Displacement of SST14 from human recombinant SST3 receptor; in short: as §1
[4] = target: Somatostatin receptor type 4 (Homo sapiens, UniProt P31391); test: Displacement of SST14 from human recombinant SST4 receptor; in short: as §1
Histamine H1 receptor = Histamine H1 receptor (Homo sapiens, UniProt P35367); test: Binding affinity to human histamine H1 receptor
Homo sapiens = organism: Homo sapiens; test: Selectivity ratio of Ki for human histamine H1 receptor to Ki for human SST5 receptor
[5] = Solubility in phosphate buffer at pH 6.5 by lyophilization solubility assay; format: physicochemical
In short: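 Lyophilized DMSO stock solutions redissolved in 50 mM phosphate buffer, pH 6.5; solubility read spectrophotometrically.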

[6] = sPermeability by PAMPA; format: ADME; details: read-out: permeability
In short: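 Parallel artificial membrane permeation; Pe categorized as low (<0.1), medium (0.1–1.0) or high (>1.0).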

[7] = Octanol-TAPSO partition coefficient, log D at pH 7.4 by spectrophotometry; format: physicochemical; details: octanol/TAPSO buffer
In short: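 Spectrophotometric log D in 1-octanol/50 mM TAPSO buffer, pH 7.4, containing 5% (v/v) DMSO.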

[8] = Dissociation constant, pKa by spectrophotometry; format: physicochemical
[9] = Clearance in Wistar rat administered as single dose; format: ADME, organism-based; details: in vivo
[10] = Volume of distribution at steady state in Wistar rat administered as single dose; format: ADME, organism-based; details: in vivo, read-out: Vdss
[11] = Terminal half-life in Wistar rat administered as single dose; format: ADME, organism-based; details: in vivo, read-out: beta t1/2 (converted)
[12] = Oral bioavailability in Wistar rat administered as single dose; format: ADME, organism-based; details: in vivo

Sequence of Somatostatin receptor type 5 (P35346 whole entry): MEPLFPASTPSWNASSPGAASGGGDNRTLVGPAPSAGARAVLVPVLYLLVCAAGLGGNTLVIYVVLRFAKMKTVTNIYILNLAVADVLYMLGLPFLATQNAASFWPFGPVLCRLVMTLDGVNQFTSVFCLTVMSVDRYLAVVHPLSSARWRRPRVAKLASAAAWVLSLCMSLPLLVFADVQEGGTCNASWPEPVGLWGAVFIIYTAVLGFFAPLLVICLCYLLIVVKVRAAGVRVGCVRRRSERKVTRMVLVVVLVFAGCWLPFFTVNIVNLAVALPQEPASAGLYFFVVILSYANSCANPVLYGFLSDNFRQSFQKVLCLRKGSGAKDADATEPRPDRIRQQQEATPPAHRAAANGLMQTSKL
Sequence of Somatostatin receptor type 4 (P31391 whole entry): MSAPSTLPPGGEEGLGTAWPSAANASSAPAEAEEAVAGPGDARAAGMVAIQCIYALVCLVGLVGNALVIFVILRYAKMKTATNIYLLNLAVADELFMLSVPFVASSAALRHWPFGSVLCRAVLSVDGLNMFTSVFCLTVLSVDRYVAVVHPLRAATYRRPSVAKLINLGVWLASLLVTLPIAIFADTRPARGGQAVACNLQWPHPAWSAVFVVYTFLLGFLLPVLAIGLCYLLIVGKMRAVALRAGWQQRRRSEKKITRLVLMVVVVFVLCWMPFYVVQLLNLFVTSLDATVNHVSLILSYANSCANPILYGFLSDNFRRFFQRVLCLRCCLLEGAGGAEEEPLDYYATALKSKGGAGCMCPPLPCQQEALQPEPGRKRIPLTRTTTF
Sequence of Histamine H1 receptor (P35367 whole entry): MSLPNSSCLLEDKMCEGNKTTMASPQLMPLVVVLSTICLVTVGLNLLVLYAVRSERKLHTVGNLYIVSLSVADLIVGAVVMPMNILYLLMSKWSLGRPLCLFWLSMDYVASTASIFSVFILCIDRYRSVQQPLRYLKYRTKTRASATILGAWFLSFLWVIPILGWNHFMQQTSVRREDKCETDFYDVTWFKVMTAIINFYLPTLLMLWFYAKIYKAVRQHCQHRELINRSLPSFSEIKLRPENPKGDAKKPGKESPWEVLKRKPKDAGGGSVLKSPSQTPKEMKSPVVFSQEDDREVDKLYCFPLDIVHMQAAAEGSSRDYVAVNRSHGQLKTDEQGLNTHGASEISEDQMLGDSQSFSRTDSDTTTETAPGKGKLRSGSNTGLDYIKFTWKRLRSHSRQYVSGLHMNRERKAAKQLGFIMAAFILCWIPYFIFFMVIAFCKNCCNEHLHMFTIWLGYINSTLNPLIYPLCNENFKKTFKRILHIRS
Sequence of Somatostatin receptor type 2 (P30874 whole entry): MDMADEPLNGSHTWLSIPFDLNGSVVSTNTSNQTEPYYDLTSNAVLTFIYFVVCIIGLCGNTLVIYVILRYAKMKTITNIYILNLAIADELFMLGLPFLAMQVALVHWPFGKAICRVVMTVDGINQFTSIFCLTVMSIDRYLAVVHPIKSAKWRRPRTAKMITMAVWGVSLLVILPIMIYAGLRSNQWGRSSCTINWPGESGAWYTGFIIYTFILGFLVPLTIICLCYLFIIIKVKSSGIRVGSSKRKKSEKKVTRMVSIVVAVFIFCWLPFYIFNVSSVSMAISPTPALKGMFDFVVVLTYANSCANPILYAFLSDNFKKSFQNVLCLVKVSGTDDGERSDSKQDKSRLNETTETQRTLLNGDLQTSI
Sequence of Somatostatin receptor type 3 (P32745 whole entry): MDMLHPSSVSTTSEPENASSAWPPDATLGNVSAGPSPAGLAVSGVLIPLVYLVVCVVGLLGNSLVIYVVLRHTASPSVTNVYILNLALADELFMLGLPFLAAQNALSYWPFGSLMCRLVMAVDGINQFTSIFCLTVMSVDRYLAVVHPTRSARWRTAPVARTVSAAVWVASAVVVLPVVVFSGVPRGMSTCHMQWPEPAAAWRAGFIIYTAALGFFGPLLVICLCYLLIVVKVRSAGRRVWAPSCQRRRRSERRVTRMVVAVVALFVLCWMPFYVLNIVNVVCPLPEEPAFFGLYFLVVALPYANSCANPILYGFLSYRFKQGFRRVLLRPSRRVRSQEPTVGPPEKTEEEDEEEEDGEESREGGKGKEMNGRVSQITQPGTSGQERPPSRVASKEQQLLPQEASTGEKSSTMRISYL

Row | SMILES | Ki [1] [µM] | Ki [2] [µM] | Ki [3] [µM] | Ki [4] [µM] | Ki (Histamine H1 receptor) [µM] | Ratio Ki (Homo sapiens) | solubility [5] [µg/mL] | Papp [6] [×10⁻⁶ cm/s] | logD [7] | pKa [8] | clearance [9] [mL/min/kg] | Vd [10] [L/kg] | half-life [11] [h] | bioavailability [12] [%]
1 | CCOc1cc(NC2CCN(c3nc4ccccc4s3)CC2)ccc1OC | > 1 | > 10 | > 10 | > 10 |  |  |  |  |  |  |  |  |  | 
2 | CCOc1cc(NC2CCC(NCc3nc4ccccc4s3)CC2)ccc1OC (centres undefined) | > 1 | > 10 | > 10 | > 10 |  |  |  |  |  |  |  |  |  | 
3 | CCOc1cc(CN2CCC(Nc3nc4cc(S(=O)(=O)N(C)C)ccc4o3)CC2)cc(OCC)c1-n1cccc1 | 0.052 | > 10 | > 10 | > 10 | 5 | 96 | 22 (≈ 38.8 µM) | 1.31 | 2.89 |  |  |  |  | 
4 | CCOC(=O)c1c(OCC)cc(CN2CCC(Nc3nc4ccccc4o3)CC2)cc1OCC | 0.156 | > 10 | > 10 | > 10 |  |  |  |  |  |  |  |  |  | 
5 | CCOc1cc(CN2CCC(Nc3nc4ccccc4o3)CC2)c(F)c(OCC)c1 | > 1 | > 10 | > 10 | > 10 |  |  |  |  |  |  |  |  |  | 
6 | CCOc1cc(CN2CCC(C(=O)Nc3nc4ccccc4s3)CC2)ccc1OC | > 1 | > 10 | > 10 | > 10 |  |  |  |  |  |  |  |  |  | 
7 | CCOc1cc(CN2CCC(Nc3nc4ncccc4o3)CC2)ccc1OC | > 1 | > 10 | > 10 | > 10 |  |  |  |  |  |  |  |  |  | 
8 | CCOc1cc(CN2CCC(Nc3nc4cc(Cl)c(S(N)(=O)=O)cc4o3)CC2)ccc1OC | 0.343 | > 10 | > 10 | > 10 | 1.01 | 3 | 338 (≈ 683 µM) | 1.1 | 2.67 | 7.92 |  |  |  | 
9 | CCOc1cc(CN2CCC(Nc3nc4cc(S(=O)(=O)N(C)C)ccc4o3)CC2)ccc1OC | 0.226 | > 10 | > 10 | > 10 |  |  |  |  |  |  |  |  |  | 
10 | CCOc1cc(CN2CCC(Nc3nc4cc(S(=O)(=O)CC)ccc4o3)CC2)ccc1OC | 0.196 | > 10 | > 10 | > 10 |  |  | > 530 | 1.63 | 2.13 | 8.1 | 126 | 3.8 | 0.4 | 6
11 | CCOc1cc(CN2CCC(Nc3nc4ccccc4s3)CC2)ccc1OC | 0.33 | > 10 | > 10 | > 10 |  |  |  |  |  |  |  |  |  | 
12 | CCOc1cc(CN2CCC(Nc3nc4cccnc4o3)CC2)ccc1OC | 0.633 | > 10 | > 10 | > 10 |  |  |  |  |  |  |  |  |  | 
13 | CCOc1cc(CN2CCC(Nc3nc4cc(NS(=O)(=O)c5ccccc5)ccc4o3)CC2)ccc1OC | 0.205 | > 10 | > 10 | > 10 | 0.199 | 1 | 145 (≈ 270 µM) | 2.2 | 1.93 | 7.72 |  |  |  | 
14 | CCOc1cc(NC2CCC(Nc3nc4ccccc4s3)CC2)ccc1OC (centres undefined) | > 1 | > 10 | > 10 | > 10 |  |  |  |  |  |  |  |  |  | 
15 | CCOc1cc(CN2CCC(Nc3nc4ccc(Cl)cc4o3)CC2)ccc1Cl | 0.239 | > 10 | > 10 | > 10 |  |  | 44 (≈ 105 µM) | 4.81 |  |  | 37 | 4.6 | 2.6 | 33

More lines, now with the values ahead:

Row | Ki [1] [µM] | Ki [2] [µM] | Ki [3] [µM] | Ki [4] [µM] | Ki (Histamine H1 receptor) [µM] | Ratio Ki (Homo sapiens) | solubility [5] [µg/mL] | Papp [6] [×10⁻⁶ cm/s] | logD [7] | pKa [8] | clearance [9] [mL/min/kg] | Vd [10] [L/kg] | half-life [11] [h] | bioavailability [12] [%] | SMILES
16 | 0.537 | > 10 | > 10 | > 10 |  |  |  |  |  |  |  |  |  |  | CCOc1cc(CN2CCC(Nc3nc4ccccc4o3)CC2)ccc1OC1CC1
17 |  | > 10 | > 10 | > 10 |  |  |  |  |  |  |  |  |  |  | COc1ccc(CN2CCC(Nc3nc4ccccc4o3)CC2)cc1OCC(C)C
18 | 0.371 | > 10 | > 10 | > 10 |  |  |  |  |  |  |  |  |  |  | CCNc1cc(CN2CCC(Nc3nc4ccccc4o3)CC2)ccc1OC
19 |  | > 10 | > 10 | > 10 | 0.826 | 4.3 | > 452 | 4.33 | 3.63 | 7.79 |  |  |  |  | CCOc1cc(CN2CCC(Nc3nc4ccccc4o3)CC2)ccc1F
20 |  | > 10 | > 10 | > 10 |  |  |  |  |  |  |  |  |  |  | CCOc1cc(CN2CCC(Nc3nc4ccccc4o3)CC2)ccc1C
21 |  | > 10 | > 10 | > 10 |  |  |  |  |  |  |  |  |  |  | CCOc1cc(CN2CCC(Nc3nc4ccccc4o3)CC2)ccc1O
22 |  | > 10 | > 10 | > 10 |  |  |  |  |  |  |  |  |  |  | CCCOc1cc(CN2CCC(Nc3nc4ccccc4o3)CC2)ccc1OC
23 | 0.194 | > 10 | > 10 | > 10 |  |  |  |  |  |  |  |  |  |  | CCOc1cc(CN2CCC(Nc3nc4cc(Cl)ccc4o3)CC2)ccc1OC
